Screens from PubChem.
Only some compounds are listed: those with a hit (about 2.5% of all), similar ones and a draw of the others.
mABHD4 FP: inhibits mouse alpha/beta hydrolase domain 4 | purified mABHD4, FP-Rh probe fluorescence polarization | AID 720543 | 370,000 tested, 0.54% active | inhibition, % at 8.92 µM;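 active = inhibition exceeding the mean over every tested compound plus 3 SD, cut at about 30% in these data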
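Test system: mABHD4 protein | Buffer or medium: HEPES pH 7.0 buffer, 150 mM NaCl, 0.01% Pluronic F-127 | Probe or stimulus: FP-Rh fluorescent activity-based probe, added after compound pre-incubation | Timing: Pre-incubation 45 min, probe exposure 60 min, at 25 °C | Technique: Fluorescence polarization, excitation 525 nm, emission 598 nm, BODIPY TMR filters | Repeats: Single well per compound (singlicate)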
HTRA1 inhibitor: blocks human HTRA1 serine peptidase; recombinant HTRA1, FP-rhodamine activity-based probe, fluorescence polarization; inhibition, % at 5.96 µM; 340,000 tested, 0.5% active; Q92743; in the data active = inhibition above about 36%
Target sequence (Q92743 whole entry, looked up): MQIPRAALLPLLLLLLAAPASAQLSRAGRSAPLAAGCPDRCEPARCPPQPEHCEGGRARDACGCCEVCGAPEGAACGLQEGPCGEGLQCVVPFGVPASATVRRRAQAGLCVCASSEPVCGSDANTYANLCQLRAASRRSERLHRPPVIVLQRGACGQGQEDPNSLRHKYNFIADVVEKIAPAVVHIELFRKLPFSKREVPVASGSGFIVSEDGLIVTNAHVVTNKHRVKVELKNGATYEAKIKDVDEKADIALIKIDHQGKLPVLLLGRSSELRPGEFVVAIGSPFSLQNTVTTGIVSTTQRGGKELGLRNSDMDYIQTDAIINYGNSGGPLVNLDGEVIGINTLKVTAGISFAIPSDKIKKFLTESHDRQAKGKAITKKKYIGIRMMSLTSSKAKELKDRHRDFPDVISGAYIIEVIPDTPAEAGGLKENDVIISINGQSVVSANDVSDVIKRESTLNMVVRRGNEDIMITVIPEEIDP
SIAE inh: inhibitors of human sialic acid acetylesterase SIAE; Q9HAT2; SIAE FP-Rh probe binding, fluorescence polarization; inhibition, % at 9.66 µM; 370,000 tested, 0.69% active;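 active = inhibition above a cutoff: mean of compounds within the control limits plus 3 SD of those, cut at about 17% in these data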
TCR CD3 inh: human TCR-CD3 binding inhibition | TAMRA-labeled TCR probe fluorescence, biochemical | inhibition, % at 9.4 µM | 360,000 tested, 0.37% active | AID 651800; in the data active = inhibition above about 19%;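 note: recombinant mutant TCR 2C K166C tagged with TAMRA read by polarization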
rCAG RNA binder: binds r(CAG) RNA repeats; inhibition, % at 3 µM; r(CAG) RNA repeat, TO-PRO-1 dye displacement fluorescence; 370,000 tested, 1.3% active;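 active = inhibition above the plate cutoff, the mean of all test compounds on that plate plus 3 SD, cut at about 35% in these data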;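 note: higher means more dye released from RNA so lower well fluorescence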
SIAE inh conf: human SIAE inhibition, confirmation; AID 1117263; SIAE FP-Rh activity-based probe, fluorescence polarization; shares compounds with SIAE inh; inhibition, % at 9.66 µM; 2,300 tested, 13% active;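 active = mean inhibition of the replicates above the hit cutoff set in the primary screen, cut at about 17% in these data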;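 note: inhibitors lower polarization as more probe stays unbound to SIAE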
A number is an active result; . = inactive; / = no result given.

SMILES | mABHD4 FP | HTRA1 inhibitor | SIAE inh | TCR CD3 inh | rCAG RNA binder | SIAE inh conf
Cc1ccc(-c2csc(N/N=C/c3ccco3)n2)c(C)c1 | . | . | 19 | . | . | .
Cc1onc(-c2c(F)cccc2Cl)c1C(=O)Nc1sc2c(c1C#N)CCC(C(C)(C)C)C2 (centres undefined) | . | . | . | . | . | /
N#Cc1c(N2C(=O)Nc3ccccc3N2O)sc2c1CCCC2 | . | . | . | . | . | /
CCOc1ccc(OCc2ccc(C(=O)O)o2)cc1 | . | . | 39 | . | . | .
Cc1cc(C)c(-c2csc(NC(=O)C3=COCCO3)n2)c(C)c1 | . | . | . | . | . | /
CC(C)(C)NS(=O)(=O)c1ccc(NC(=O)c2cc(-c3ccccc3)nc3ccccc23)cc1 | . | . | . | . | . | /
CN1/C(=C\C(=O)Nc2ccc(Br)cc2)C(C)(C)c2ccccc21 | . | . | 26 | . | . | .
Cc1cccc(NC(=S)N/N=C2\CC(C)(C)Oc3ccc(O)cc32)c1 | . | . | 41 | . | . | .
CCOC(=O)COc1cccc2c(=O)n(CC(=O)N3CCCc4ccccc43)ccc12 | . | . | . | . | . | /
COc1cccc(Nc2nc3ccc(OC)cc3s2)c1 | . | . | 19.7 | . | . | .
Cc1[nH]nc2c1C(c1ccc(-c3ccc(Cl)cc3)o1)C(C#N)=C(N)O2 (centres undefined) | . | . | 18 | . | . | .
CCC(C(=O)Nc1ccc(C)cc1)c1ccccc1 (centres undefined) | . | . | . | . | . | /
O=C(NCc1ccc(F)cc1)C(c1ccncc1)N(C(=O)c1csnn1)C1CC1 (centres undefined) | . | . | . | . | . | /
COC(=O)CCCc1nc2ccccc2s1 | . | . | 63 | . | . | .
CCCCN(C(=O)C1=COCCO1)c1c(N)n(CCC)c(=O)[nH]c1=O | . | . | 20 | . | . | .
CC(C)CC(NC(=O)c1ccccc1)C(=O)N/N=C/c1ccco1 (centres undefined) | . | . | . | . | . | /
O=C(CSc1n[nH]c(-c2cccnc2)n1)OC1CCCCC1 | . | . | 18 | . | . | .
COc1ccccc1NC(=O)Nc1ccc(NC(=O)c2ccccc2O)cc1 | . | . | 51 | . | . | 26
N#C/C(=C\Nc1ccccc1O)c1nc2ccccc2o1 | . | . | 17.8 | . | . | .
N#C/C(=C\c1ccncc1)c1nc2ccccc2o1 | . | / | . | . | . | /
CCC1NC(=O)c2cc3ccccc3cc2-n2c1nc1cc(C)cc(C)c1c2=O (centres undefined) | . | . | 17.3 | . | . | .
Cn1nc(C(C)(C)C)cc1NC(=O)C1(C)CCN1C(=O)CC(c1ccccc1)c1ccccc1 (centres undefined) | . | / | . | . | . | /
S=C(NCCCn1ccnc1)Nc1cccc(Cl)c1 | . | . | 20 | . | . | .
COc1ccccc1NC(=S)N/N=C/c1ccc(O)cc1 | . | . | 19 | . | . | .
COc1ccccc1C1CC(c2ccco2)=NN1c1ccccc1 (centres undefined) | . | . | 17.2 | . | . | .
SMILES | mABHD4 FP | HTRA1 inhibitor | SIAE inh | TCR CD3 inh | rCAG RNA binder | SIAE inh conf
COc1ccc(NC(=O)Nc2ccc3c(c2)N(C)C(=O)CS3)cc1Cl | . | . | 27 | . | . | .
COc1ccccc1OCCNC(=O)Nc1ccc(Br)cc1 | . | . | 18 | . | . | .
O=[N+]([O-])c1ccc(N/N=C/c2cccc(O)c2)cc1 | . | . | 20 | . | . | .
COc1ccc(N=C2NC(=O)/C(=C\c3ccco3)S2)cc1 | . | . | . | . | . | /
CCOC(=O)COn1c(=O)c(-c2ccc(Br)cc2)[n+]([O-])c2ccccc21 | . | . | 17.2 | . | . | .
CCOc1ccc(NC(=O)Nc2ccc3c(c2)N(C)C(=O)CS3)cc1 | . | . | 18 | . | . | .
O=C(OCC(=O)c1cccs1)c1cccc(C(=O)OCC(=O)c2cccs2)n1 | . | . | . | . | . | /
O=Nc1c(O)ccc2cc(S(=O)(=O)O)ccc12 | / | . | / | / | / | /
Cc1cc(C)nc(SCc2ccc(C(=O)N/N=C/c3cccc(O)c3O)cc2)n1 | . | . | 43.4 | . | . | .
c1ccc(Cn2nnnc2C(c2ccncc2)N2CCOCC2)cc1 (centres undefined) | . | . | . | . | . | /
NC(=O)C1CCN(C(=O)c2cc3c(s2)CCCCC3)CC1 | . | . | . | . | . | /
CCN(CC)c1ccc(NC(=O)CCNS(=O)(=O)c2ccc3c(c2)CCC(=O)N3)c(C)c1 | . | . | . | . | . | /
